Consider 1 compound from publication PMC9179932 (Nature chemical biology, 2022).

Each structure is given as a SMILES string.

One data set concerns the target recombinant DPP9 (Homo sapiens, UniProt Q86TI2). Description: AP-AMC-based DPP9 substrate assay. Format: biochemical. Particulars: Supplementary Table 1. The procedure, abridged: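 Recombinant DPP9 (1 nM) is dispensed into 384-well plates and test compound is added by pintool over a concentration series. Reaction starts with 25 μM AP-AMC. Cleavage is read as rising fluorescence (ex/em 380/460 nm) at 25 °C for 30 min.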

Data set [1] deals with T1, PEPD (Homo sapiens, UniProt P12955).
T1 sequence (P12955 1-493): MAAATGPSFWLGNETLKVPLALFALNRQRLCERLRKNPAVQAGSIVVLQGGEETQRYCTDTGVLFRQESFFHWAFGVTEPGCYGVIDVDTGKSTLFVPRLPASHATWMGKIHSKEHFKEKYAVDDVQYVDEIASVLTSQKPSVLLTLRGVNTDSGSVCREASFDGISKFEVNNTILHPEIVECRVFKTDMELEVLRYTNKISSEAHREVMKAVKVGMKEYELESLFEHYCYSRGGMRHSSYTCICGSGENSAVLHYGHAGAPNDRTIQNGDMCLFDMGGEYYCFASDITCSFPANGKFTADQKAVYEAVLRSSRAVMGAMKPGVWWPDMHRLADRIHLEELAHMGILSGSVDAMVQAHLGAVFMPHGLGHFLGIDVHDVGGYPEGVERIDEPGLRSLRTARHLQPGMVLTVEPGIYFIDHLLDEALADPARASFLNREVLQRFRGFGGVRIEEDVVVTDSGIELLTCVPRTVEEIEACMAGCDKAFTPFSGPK
Nature of the data set: PEPD assay. Type of data set: biochemical. The procedure, abridged: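 His-tagged human PEPD is expressed in E. coli Rosetta DE3 (IPTG, 4 h, 37 °C) and purified on TALON resin. Enzyme at 50 nM is mixed with Ala-Pro (40 μM final) and test compound. Liberated alanine is measured fluorometrically (resorufin, ex/em 535/587 nm) at 25 °C with an L-alanine assay kit.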

For another data set, the target named is T2, prolidase (PEPD) (Homo sapiens, UniProt P12955).
T2 sequence (P12955 1-493): T1 sequence (P12955 1-493)
Nature of the data set: Prolidase activity. Particulars: dose-dependent. Format: biochemical. The essentials: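 THP-1 lysates are normalised to 5 mg ml−1 and incubated with Ala-Pro dipeptide (40 μM final) and test compound at varying doses. Released alanine is quantified as increasing resorufin fluorescence (535/587 nm) at 25 °C using an L-alanine detection kit.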

The subject of data set [2] is bestatin-sensitive aminopeptidases. Nature of the data set: Recombinant aminopeptidase AMC reporter assays. Format: biochemical. Conditions: Supplementary Table 1. The essentials: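 Recombinant enzymes are incubated with test compound over a concentration range, then AMC substrate is added. Enzyme and substrate pairs: RNPEP 1.4 nM with 200 μM R-AMC; DPP3 0.6 nM with 100 μM RR-AMC; LTA4H 114.3 nM with 400 μM R-AMC; NPEPPS 1 nM with 10 μM L-AMC; ANPEP 1.2 nM with 100 μM A-AMC. Fluorescence (380/460 nm) is recorded at 25 °C for 30 min.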
(In general: A reporter such as luciferase makes a cellular process visible.)

In data set [3] the target is T1, PEPD. Description: CETSA in HEK 293T lysates. Format: binding. Conditions: 10 μM. The essentials:
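HEK 293T cells are sonicated and cleared at 10,000g for 10 min. Clarified lysate is incubated with test compound (10 μM) for 30 min, then heated for 30 min at a temperature series. Aggregates are pelleted at 18,000g for 20 min, and the soluble supernatant is immunoblotted for the target.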

In another data set the target is NPEPPS (Homo sapiens, UniProt P55786). Nature of the data set: CETSA in HEK 293T lysates. Type of data set: binding. Particulars: 10 μM. The essentials:
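HEK 293T cells homogenised by sonication; debris cleared at 10,000g for 10 min. Clarified lysate incubated 30 min with test compound, then heated 30 min at a series of set temperatures between 38.7 and 70.9 °C. Aggregates pelleted at 18,000g for 20 min; soluble target in supernatant detected by immunoblotting.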

Data set [4] deals with T1, PEPD. Description: CETSA in THP-1 cell lysates. Format: binding. Particulars: 0.5, 5 μM. The procedure, abridged: (§1)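 THP-1 (Cas9) cell lysate is made by sonication and cleared at 10,000g for 10 min. It is exposed to test compound (0.5 or 5 μM) for 30 min, then heated 30 min at 40.6, 50.8, 60.1 or 70.9 °C. After spinning at 18,000g for 20 min, the soluble fraction is immunoblotted.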

The target in data set [5] is T3, XPNPEP1 (Homo sapiens, UniProt Q9NQW7). Nature of the data set: CETSA in THP-1 cell lysates. Format: binding. Particulars: 0.5, 5 μM. The essentials:
as §1
Target sequence in this assay (Q9NQW7 whole entry): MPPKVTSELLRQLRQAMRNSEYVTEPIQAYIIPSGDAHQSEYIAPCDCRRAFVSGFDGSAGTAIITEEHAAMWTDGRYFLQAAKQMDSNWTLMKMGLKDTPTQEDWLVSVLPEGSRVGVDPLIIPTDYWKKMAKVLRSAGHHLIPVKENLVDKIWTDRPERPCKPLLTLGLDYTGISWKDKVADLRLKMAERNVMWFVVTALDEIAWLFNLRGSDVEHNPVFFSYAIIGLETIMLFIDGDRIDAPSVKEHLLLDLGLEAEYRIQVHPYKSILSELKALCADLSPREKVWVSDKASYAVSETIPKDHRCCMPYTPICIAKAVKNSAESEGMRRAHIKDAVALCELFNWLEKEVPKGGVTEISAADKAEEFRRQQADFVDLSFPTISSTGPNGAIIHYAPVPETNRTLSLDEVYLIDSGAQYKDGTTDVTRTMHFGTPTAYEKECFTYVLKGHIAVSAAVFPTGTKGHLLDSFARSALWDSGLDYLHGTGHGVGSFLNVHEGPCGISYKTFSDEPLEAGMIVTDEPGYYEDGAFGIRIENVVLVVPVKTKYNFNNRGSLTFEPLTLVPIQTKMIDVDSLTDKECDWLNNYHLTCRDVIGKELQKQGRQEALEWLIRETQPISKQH

Data set [6] has as its target T4, XPNPEP3 (Homo sapiens, UniProt Q9NQH7). Nature of the data set: CETSA in THP-1 cell lysates. Type of data set: binding. The procedure, abridged:
as §1

Data set [7] deals with T3, XPNPEP1. Description: XPNPEP1 enzymatic assay. Type of data set: biochemical. Conditions: Supplementary Table 2. The procedure, abridged:
(§2)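 Enzymes are XPNPEP1 recombinant at 3.5 nM, or XPNPEP3 FLAG-immunoprecipitated after 48 h overexpression in HEK 293T. Each is treated with graded doses of test compound. H-Lys(abz)-Pro-Pro-pNA is added at 100 μM final, and fluorescence (ex/em 320/410 nm) is monitored for 30 min.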
Target sequence in this assay (Q9NQW7 whole entry, species assumed): as the sequence (Q9NQW7 whole entry) above

For data set [8], the target named is T4, XPNPEP3. Description: XPNPEP3 enzymatic assay. Type of data set: biochemical. Particulars: Supplementary Table 2. The procedure, abridged:
as §2

For the next data set, the system named is MV4;11 cells. Description: MV4. Type of data set: cell-based. Conditions: 24 h, CTG.
The target of the next data set is NLRP1–DPP9 interaction (Homo sapiens, UniProt Q86TI2). Description: DPP9 displacement from FLAG-NLRP1 on anti-FLAG beads. Format: binding. Particulars: VbP 10 μM; VP dipeptide 0.5, 5 mM; CQ31, CQ04 10 μM.
NLRP1–DPP9 interaction, sequence (Q86TI2 whole entry): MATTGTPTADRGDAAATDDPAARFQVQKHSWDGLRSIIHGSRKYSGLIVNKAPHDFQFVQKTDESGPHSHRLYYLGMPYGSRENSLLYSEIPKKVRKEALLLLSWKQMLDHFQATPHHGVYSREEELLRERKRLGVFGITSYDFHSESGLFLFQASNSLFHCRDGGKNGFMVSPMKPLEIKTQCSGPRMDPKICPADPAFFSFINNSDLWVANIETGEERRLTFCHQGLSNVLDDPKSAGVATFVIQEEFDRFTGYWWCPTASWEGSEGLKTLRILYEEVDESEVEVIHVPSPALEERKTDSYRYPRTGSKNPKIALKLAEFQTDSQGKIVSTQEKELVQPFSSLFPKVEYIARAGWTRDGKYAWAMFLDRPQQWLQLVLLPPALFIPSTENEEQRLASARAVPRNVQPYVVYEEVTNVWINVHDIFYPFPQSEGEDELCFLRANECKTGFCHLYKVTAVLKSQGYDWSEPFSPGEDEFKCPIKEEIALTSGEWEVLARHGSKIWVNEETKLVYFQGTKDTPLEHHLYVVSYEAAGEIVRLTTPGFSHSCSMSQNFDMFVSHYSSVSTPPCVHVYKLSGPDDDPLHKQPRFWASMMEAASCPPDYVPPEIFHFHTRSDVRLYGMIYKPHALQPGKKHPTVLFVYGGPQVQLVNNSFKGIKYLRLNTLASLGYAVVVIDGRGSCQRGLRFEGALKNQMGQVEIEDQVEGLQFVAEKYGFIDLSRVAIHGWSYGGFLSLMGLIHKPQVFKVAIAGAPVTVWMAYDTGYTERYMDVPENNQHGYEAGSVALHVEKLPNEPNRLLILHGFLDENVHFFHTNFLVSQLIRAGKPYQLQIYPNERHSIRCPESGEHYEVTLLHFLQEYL

NPEPPS, sequence (P55786 whole entry): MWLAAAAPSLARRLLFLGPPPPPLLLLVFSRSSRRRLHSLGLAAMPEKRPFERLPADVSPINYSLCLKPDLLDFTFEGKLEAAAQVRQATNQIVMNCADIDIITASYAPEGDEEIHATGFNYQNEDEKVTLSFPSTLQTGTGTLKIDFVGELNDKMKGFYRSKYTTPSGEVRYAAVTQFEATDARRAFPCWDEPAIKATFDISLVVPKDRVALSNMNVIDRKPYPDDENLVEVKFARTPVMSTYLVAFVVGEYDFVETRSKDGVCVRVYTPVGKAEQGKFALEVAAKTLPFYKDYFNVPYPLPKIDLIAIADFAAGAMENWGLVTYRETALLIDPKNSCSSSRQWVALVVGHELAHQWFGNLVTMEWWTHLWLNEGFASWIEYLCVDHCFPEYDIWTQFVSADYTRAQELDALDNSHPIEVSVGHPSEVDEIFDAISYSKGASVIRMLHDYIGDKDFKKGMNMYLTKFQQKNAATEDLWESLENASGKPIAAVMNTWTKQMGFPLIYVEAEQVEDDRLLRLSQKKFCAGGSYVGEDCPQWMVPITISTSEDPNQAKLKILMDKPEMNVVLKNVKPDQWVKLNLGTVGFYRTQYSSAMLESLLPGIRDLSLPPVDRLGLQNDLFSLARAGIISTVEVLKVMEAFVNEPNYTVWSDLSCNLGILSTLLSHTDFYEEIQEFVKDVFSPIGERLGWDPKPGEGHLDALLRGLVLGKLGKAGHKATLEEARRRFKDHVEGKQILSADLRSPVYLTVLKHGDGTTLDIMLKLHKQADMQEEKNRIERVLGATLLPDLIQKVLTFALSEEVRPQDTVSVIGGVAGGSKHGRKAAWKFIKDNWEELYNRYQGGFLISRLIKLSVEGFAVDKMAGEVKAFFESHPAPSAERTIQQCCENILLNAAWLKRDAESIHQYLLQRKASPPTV
recombinant DPP9, sequence (Q86TI2 whole entry, species assumed): as the sequence (Q86TI2 whole entry) above

What is called IC50 is the concentration at which inhibition is half-maximal. For the compound `CC(C)C[C@@H](N)C(O)C(=O)N1CCC[C@H]1C(=O)O` (stereo partly drawn) [CQ04, (2S,3R)-3-amino-2-hydroxy-5-methyl-hexanoyl-proline], the “direct DPP9 (DPP8/9) inhibition” value at recombinant DPP9 is given as “did not inhibit”. For the same compound, the IC50 on PEPD [1] was determined as 160 nM. Moreover, the “prolidase activity (Ala-Pro dipeptide cleavage) in THP-1 cell lysates” value at prolidase (PEPD) was “completely blocked prolidase activity”. In addition, the “inhibition of bestatin-sensitive aminopeptidases” value in data set [2] is “did not inhibit”. For the same compound, the “thermal stabilization of PEPD” value at PEPD [3] is “stabilized PEPD”; on PEPD [4], “stabilize both PEPD and XPNPEP1”. For the same compound, the “thermal stabilization of NPEPPS” value at NPEPPS is recorded as “nor the bestatin-sensitive aminopeptidase NPEPPS”. Further, at XPNPEP1 [5], the “thermal stabilization of XPNPEP1” value was “stabilize both PEPD and XPNPEP1”. In addition, the “thermal stabilization of XPNPEP3” value on XPNPEP3 [6] is on record as “slightly stabilized XPNPEP3”. In addition, the “inhibition of XPNPEP1 enzymatic activity” value at XPNPEP1 [7] is on record as “inhibits XPNPEP1 enzymatic activity”. Further, the “inhibition of XPNPEP3 in an enzymatic assay” value against XPNPEP3 [8] was “inhibited XPNPEP3”. Further, the “cytotoxicity in CASP1−/− MV4;11 cells” value in the data set on MV4;11 cells (CASP1−/−) is listed as “not cytotoxic”. Also, in the data set on MV4;11 cells (WT), the “cytotoxicity in WT MV4;11 cells” value is “not cytotoxic”. Further, the “disruption of NLRP1–DPP9 interaction (DPP9 elution)” value at NLRP1–DPP9 interaction is given as “had no impact on the NLRP1 ternary complex”.
